From ChEMBL document CHEMBL4229364, “Structure-activity relationships of 2, 4-disubstituted pyrimidines as dual ERα/VEGFR-2 ligands with anti-breast cancer activity” (Eur J Med Chem, 2018)

What follows are compounds tested against T1, Vascular endothelial growth factor receptor 2 (Homo sapiens, UniProt P35968) (assay: Inhibition of VEGFR2 (unknown origin) using TK substrate after 1 hr by HTRF assay). Settings: not given.
T1 sequence (P35968 whole entry): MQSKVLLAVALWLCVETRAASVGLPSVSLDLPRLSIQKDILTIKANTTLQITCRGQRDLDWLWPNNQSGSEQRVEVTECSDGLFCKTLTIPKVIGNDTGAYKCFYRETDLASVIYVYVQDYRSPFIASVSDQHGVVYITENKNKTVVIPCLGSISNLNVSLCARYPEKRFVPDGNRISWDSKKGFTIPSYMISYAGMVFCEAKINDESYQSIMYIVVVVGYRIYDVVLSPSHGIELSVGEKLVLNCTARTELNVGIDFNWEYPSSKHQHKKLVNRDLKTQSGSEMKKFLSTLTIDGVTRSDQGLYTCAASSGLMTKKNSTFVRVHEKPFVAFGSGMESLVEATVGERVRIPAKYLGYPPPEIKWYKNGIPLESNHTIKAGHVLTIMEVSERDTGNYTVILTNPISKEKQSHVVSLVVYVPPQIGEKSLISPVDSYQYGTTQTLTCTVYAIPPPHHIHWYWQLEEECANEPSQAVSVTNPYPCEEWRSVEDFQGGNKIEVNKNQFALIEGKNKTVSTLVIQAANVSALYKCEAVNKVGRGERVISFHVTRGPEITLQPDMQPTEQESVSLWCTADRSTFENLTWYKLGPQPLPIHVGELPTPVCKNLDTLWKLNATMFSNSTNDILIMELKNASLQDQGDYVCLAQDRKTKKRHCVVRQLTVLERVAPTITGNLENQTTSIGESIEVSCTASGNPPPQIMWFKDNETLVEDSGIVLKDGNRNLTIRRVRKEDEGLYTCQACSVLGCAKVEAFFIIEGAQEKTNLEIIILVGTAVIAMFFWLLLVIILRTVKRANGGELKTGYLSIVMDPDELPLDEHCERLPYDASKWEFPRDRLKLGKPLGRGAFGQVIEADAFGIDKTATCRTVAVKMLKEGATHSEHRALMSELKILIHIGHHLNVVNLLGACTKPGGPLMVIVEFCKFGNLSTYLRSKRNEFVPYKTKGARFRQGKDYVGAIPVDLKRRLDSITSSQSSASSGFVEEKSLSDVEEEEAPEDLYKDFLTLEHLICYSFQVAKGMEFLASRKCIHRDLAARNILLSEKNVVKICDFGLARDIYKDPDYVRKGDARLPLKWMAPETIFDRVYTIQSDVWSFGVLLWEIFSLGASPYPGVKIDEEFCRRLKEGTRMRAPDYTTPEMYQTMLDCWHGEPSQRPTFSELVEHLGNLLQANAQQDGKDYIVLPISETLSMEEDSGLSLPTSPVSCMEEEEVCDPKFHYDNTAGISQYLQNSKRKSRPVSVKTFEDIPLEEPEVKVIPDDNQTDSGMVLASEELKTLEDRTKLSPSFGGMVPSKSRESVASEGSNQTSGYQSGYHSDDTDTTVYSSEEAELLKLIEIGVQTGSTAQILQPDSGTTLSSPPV

| IC50 [µM] | Compound |
| --- | --- |
| > 1 | CCN(CC)CC(=O)Nc1ccc(Nc2cc(Cl)nc(-c3ccc(OC)cc3)n2)cc1 |
| > 1 | COc1ccc(-c2nc(Cl)cc(Oc3ccc(OCCN4CCCC4)cc3)n2)cc1 |
| > 1 | CN(C)CCOc1ccc(Nc2nc(-c3ccc(O)cc3)nc(Cl)c2-c2ccccc2)cc1 |

Each compound was assayed against T2, Estrogen receptor (Homo sapiens, UniProt P03372) (assay: Displacement of Fluormone ES2 Green from full length human ER-alpha expressed in insect cells after 2 hrs by fluorescence polarization assay). Settings: not given.
T2 sequence (P03372 whole entry): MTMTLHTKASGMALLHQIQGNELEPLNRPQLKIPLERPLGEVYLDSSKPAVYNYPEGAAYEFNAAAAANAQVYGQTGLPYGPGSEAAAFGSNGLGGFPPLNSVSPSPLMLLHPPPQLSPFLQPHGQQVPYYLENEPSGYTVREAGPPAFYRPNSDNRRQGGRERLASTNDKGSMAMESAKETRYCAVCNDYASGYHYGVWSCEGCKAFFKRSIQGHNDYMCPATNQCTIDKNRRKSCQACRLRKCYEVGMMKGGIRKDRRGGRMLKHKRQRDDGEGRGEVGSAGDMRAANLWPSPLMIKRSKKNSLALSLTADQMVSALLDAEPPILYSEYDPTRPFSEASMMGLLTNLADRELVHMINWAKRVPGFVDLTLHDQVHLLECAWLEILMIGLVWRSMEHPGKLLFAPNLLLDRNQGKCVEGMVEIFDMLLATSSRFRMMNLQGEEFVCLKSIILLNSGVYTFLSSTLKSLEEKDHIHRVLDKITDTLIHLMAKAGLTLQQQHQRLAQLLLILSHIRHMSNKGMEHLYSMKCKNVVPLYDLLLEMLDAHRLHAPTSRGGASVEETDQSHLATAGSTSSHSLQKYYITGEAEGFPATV

| IC50 [µM] | Compound |
| --- | --- |
| 6.22 | COc1ccc(-c2nc(Cl)cc(Oc3ccc(OCCN4CCCC4)cc3)n2)cc1 |
| 3.42 | CN(C)CCOc1ccc(Nc2nc(-c3ccc(O)cc3)nc(Cl)c2-c2ccccc2)cc1 |

What follows are compounds tested on Ishikawa (assay: Antiproliferative activity against human Ishikawa cells after 48 hrs by MTT assay). Settings: not given.
Assay type: functional, cell-based
Summary of the method: (§1)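 MTT assay. Cells were grown in RPMI1640 with 10% FBS and penicillin/streptomycin at 37°C, 5% CO2, seeded at 1×10^5/mL and rested 24 h. Compound was added at 4×10^-5 to 1×10^-6 mol/L for 48 h; controls received 1% DMSO. MTT (5 mg/mL) was added for 4 h in the dark and the formazan dissolved in DMSO. A490 was read and IC50 derived.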

| Compound | IC50 [µM] |
| --- | --- |
| CCN(CC)CC(=O)Nc1ccc(Nc2cc(Cl)nc(-c3ccc(OC)cc3)n2)cc1 | 5.81 |
| COc1ccc(-c2nc(Cl)cc(Oc3ccc(OCCN4CCCC4)cc3)n2)cc1 | 25.5 |
| CN(C)CCOc1ccc(Nc2nc(-c3ccc(O)cc3)nc(Cl)c2-c2ccccc2)cc1 | 37.1 |

The compounds below were run on MCF7 (assay: Antiproliferative activity against human MCF7 cells after 48 hrs by MTT assay). Settings: MCF7, 48 h.
Assay type: functional, cell-based
Summary of the method: as §1

| IC50 [µM] | Compound |
| --- | --- |
| > 40 | CCN(CC)CC(=O)Nc1ccc(Nc2cc(Cl)nc(-c3ccc(OC)cc3)n2)cc1 |
| 21.3 | COc1ccc(-c2nc(Cl)cc(Oc3ccc(OCCN4CCCC4)cc3)n2)cc1 |
| 33.1 | CN(C)CCOc1ccc(Nc2nc(-c3ccc(O)cc3)nc(Cl)c2-c2ccccc2)cc1 |

What follows are compounds tested against T1, Vascular endothelial growth factor receptor 2. Settings: at 10 µM.

| inhibition [%] | Compound |
| --- | --- |
| 44 | CCN(CC)CC(=O)Nc1ccc(Nc2cc(Cl)nc(-c3ccc(OC)cc3)n2)cc1 |
| 39.8 | COc1ccc(-c2nc(Cl)cc(Oc3ccc(OCCN4CCCC4)cc3)n2)cc1 |
| 68.5 | CN(C)CCOc1ccc(Nc2nc(-c3ccc(O)cc3)nc(Cl)c2-c2ccccc2)cc1 |

Each compound was assayed on HUVEC (assay: Antiproliferative activity against HUVEC after 48 hrs by MTT assay). Settings: Homo sapiens.
Assay type: functional, cell-based
Summary of the method: as §1

| Compound | IC50 [µM] |
| --- | --- |
| CCN(CC)CC(=O)Nc1ccc(Nc2cc(Cl)nc(-c3ccc(OC)cc3)n2)cc1 | 15 |
| COc1ccc(-c2nc(Cl)cc(Oc3ccc(OCCN4CCCC4)cc3)n2)cc1 | 15.8 |
| CN(C)CCOc1ccc(Nc2nc(-c3ccc(O)cc3)nc(Cl)c2-c2ccccc2)cc1 | 13.8 |
